{"source": "ChEMBL document CHEMBL4138106", "about": "“Indole-coumarin-thiadiazole hybrids: An appraisal of their MCF-7 cell growth inhibition, apoptotic, antimetastatic and computational Bcl-2 binding potential” (Eur J Med Chem, 2017)", "key": {"Vero": {"system": "Vero", "assay": "Cytotoxicity against African green monkey Vero cells assessed as growth inhibition after 48 hrs by MTT assay", "assay_type": "cell-based", "conditions": "Chlorocebus sabaeus", "procedure,_shortened": "(§1)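 Cells grown in DMEM with 10% FBS plus antibiotics at 37 °C under 5% CO2. 5×10^3 cells/well seeded and cultured overnight, then exposed to a range of concentrations for 48 h. Working dilutions made in DMEM from 25 mM DMSO stocks, with DMSO vehicle controls and vincristine as positive control. MTT at 1 mg/mL for 4 h, formazan dissolved in DMSO, A570. Viability taken relative to vehicle after blank subtraction.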"}, "MCF7 [1]": {"system": "MCF7", "assay": "Cytotoxicity against human MCF7 cells assessed as growth inhibition after 48 hrs by MTT assay", "assay_type": "functional, cell-based", "conditions": "MCF7, 48 h", "procedure,_shortened": "as §1"}, "MCF7 [2]": {"system": "MCF7", "assay": "Induction of apoptosis in human MCF7 cells assessed as early apoptotic cells at 10 uM after 24 hrs by Acridine orange-ethidium bromide dual staining based fluorescence microscopic analysis", "assay_type": "functional, cell-based", "procedure,_shortened": "(§2)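 MCF-7 cells in 96-well plates exposed to test compound for 24 h at 37 °C in 5% CO2. Gross morphology first checked by phase contrast. Medium then removed and acridine orange (7.5 μg)/ethidium bromide (25 μg) stain added. Cells viewed by fluorescence microscopy through an FITC filter and scored as viable, early apoptotic, late apoptotic or nonviable by colour and nuclear form, against vehicle control.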"}, "MCF7 [3]": {"system": "MCF7", "assay": "Induction of apoptosis in human MCF7 cells assessed as dead cells at 10 uM after 24 hrs by Acridine orange-ethidium bromide dual staining based fluorescence microscopic analysis", "assay_type": "functional, cell-based", "procedure,_shortened": "as §2"}, "MCF7 [4]": {"system": "MCF7", "assay": "Inhibition of cell migration of human MCF7 cells after 24 hrs by inverted microscopy based monolayer wound healing migration assay", "assay_type": "functional", "procedure,_shortened": "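About 1×10^5 MCF-7 cells/well grown in DMEM to 80% confluence, then a single scratch made. Debris washed off with PBS and cells treated with test compound, with vincristine as positive control and a vehicle control. Wound gap imaged at 0, 24 and 48 h by inverted microscopy with a stage and eyepiece micrometer. Run in triplicate.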"}, "MCF7 [5]": {"system": "MCF7", "assay": "Induction of apoptosis in human MCF7 cells assessed as deviations in cell morphology at 10 uM after 24 hrs by Acridine orange-ethidium bromide dual staining based fluorescence microscopic analysis", "assay_type": "functional"}, "MCF7 [6]": {"system": "MCF7", "assay": "Induction of apoptosis in human MCF7 cells assessed as condensed nuclei formation at 10 uM after 24 hrs by Acridine orange-ethidium bromide dual staining based fluorescence microscopic analysis", "assay_type": "functional, cell-based", "procedure,_shortened": "as §2"}, "MCF7 [7]": {"system": "MCF7", "assay": "Induction of apoptosis in human MCF7 cells assessed as chromatin condensation at 10 uM after 24 hrs by APOPercentage dye based light microscopic analysis", "assay_type": "functional, cell-based", "procedure,_shortened": "(§3)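 1×10^4 MCF-7 cells grown 48 h to sub-confluence in 96-well plates, then exposed for 24 h. Medium replaced with medium containing APOPercentage dye (phosphatidylserine exposure) for 1 h. Purple-red cells imaged by light microscopy. Cells then lysed and released dye read at 550 nm, against vehicle control.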"}, "MCF7 [8]": {"system": "MCF7", "assay": "Induction of apoptosis in human MCF7 cells assessed as late apoptotic cells at 10 uM after 24 hrs by fluorescein-12-dUTP/propidium iodide staining based TUNEL assay", "assay_type": "functional, cell-based", "procedure,_shortened": "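About 1×10^5 MCF-7 cells/well in 24-well plates treated for 24 h. Cells fixed in 4% paraformaldehyde and permeabilized with 0.2% Triton X-100. Labelled with 50 µM fluorescein-12-dUTP and rTdT for 1 h at 37 °C, stopped with 2×SSC, counterstained with 1 mg/mL propidium iodide. Green TUNEL-positive nuclei scored by fluorescence microscopy.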"}, "MCF7 [9]": {"system": "MCF7", "assay": "Induction of apoptosis in human MCF7 cells assessed as formation of apoptotic body at 10 uM after 24 hrs by Acridine orange-ethidium bromide dual staining based fluorescence microscopic analysis", "assay_type": "functional, cell-based"}, "MCF7 [10]": {"system": "MCF7", "assay": "Induction of apoptosis in human MCF7 cells assessed as loss of cell membrane integrity at 10 uM after 24 hrs by Acridine orange-ethidium bromide dual staining based fluorescence microscopic analysis", "assay_type": "functional"}, "MCF7 [11]": {"system": "MCF7", "assay": "Induction of apoptosis in human MCF7 cells assessed as expression in caspase 8 at 10 uM after 24 hrs by spectrofluorimetric analysis", "assay_type": "functional, cell-based", "procedure,_shortened": "(§4)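 Initiator caspases 2, 8 and 9 measured in MCF-7 cells after 24 h exposure to 10 μM, using a fluorogenic caspase profiling kit (ex 380/em 460 nm). Signals normalized to vehicle control, set as 1, and expressed as fold change. Mean ± SD of three independent trials.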"}, "MCF7 [12]": {"system": "MCF7", "assay": "Induction of apoptosis in human MCF7 cells assessed as expression in caspase 9 at 10 uM after 24 hrs by spectrofluorimetric analysis", "assay_type": "functional, cell-based", "procedure,_shortened": "as §4"}, "MCF7 [13]": {"system": "MCF7", "assay": "Induction of apoptosis in human MCF7 cells assessed as late apoptotic cells at 10 uM after 24 hrs by Acridine orange-ethidium bromide dual staining based fluorescence microscopic analysis", "assay_type": "functional, cell-based", "procedure,_shortened": "as §2"}, "MCF7 [14]": {"system": "MCF7", "assay": "Induction of apoptosis in human MCF7 cells assessed as nuclear fragmented DNA formation at 10 uM after 24 hrs by Hoechst 33342 staining based bright blue field inverted fluorescence microscopic analysis", "assay_type": "functional, cell-based", "procedure,_shortened": "(§5)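 Treated MCF-7 cells were incubated for 10 min with Hoechst 33342 stock diluted 1:2,000 in PBS. Nuclei were examined by inverted fluorescence microscopy for condensation and fragmentation, compared with vehicle-control cells.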"}, "MCF7 [15]": {"system": "MCF7", "assay": "Induction of apoptosis in human MCF7 cells assessed as condensed chromatin formation at 10 uM after 24 hrs by Acridine orange-ethidium bromide dual staining based fluorescence microscopic analysis", "assay_type": "functional, cell-based", "procedure,_shortened": "as §2"}, "MCF7 [16]": {"system": "MCF7", "assay": "Induction of apoptosis in human MCF7 cells assessed as expression in caspase 2 at 10 uM after 24 hrs by spectrofluorimetric analysis", "assay_type": "functional, cell-based", "procedure,_shortened": "as §4"}, "MCF7 [17]": {"system": "MCF7", "assay": "Induction of apoptosis in human MCF7 cells assessed as cell shrinkage at 10 uM after 24 hrs by Acridine orange-ethidium bromide dual staining based fluorescence microscopic analysis", "assay_type": "functional"}, "MCF7 [18]": {"system": "MCF7", "assay": "Induction of apoptosis in human MCF7 cells assessed as nuclear chromatin condensation at 10 uM after 24 hrs by Hoechst 33342 staining based bright blue field inverted fluorescence microscopic analysis", "assay_type": "functional, cell-based", "procedure,_shortened": "as §5"}, "MCF7 [19]": {"system": "MCF7", "assay": "Induction of apoptosis in human MCF7 cells assessed as reduction in cell volume at 10 uM after 24 hrs by APOPercentage dye based light microscopic analysis", "assay_type": "functional", "procedure,_shortened": "as §3"}, "MCF7 [20]": {"system": "MCF7", "assay": "Induction of apoptosis in human MCF7 cells assessed as fragmented nuclei formation at 10 uM after 24 hrs by Acridine orange-ethidium bromide dual staining based fluorescence microscopic analysis", "assay_type": "functional, cell-based", "procedure,_shortened": "as §2"}}, "note": "Active and inactive are the calls of the source. The calls are words filed in the database; no cut-off is given here.", "data": [{"smiles": "C/C(=N/c1nnc(CCc2c[nH]c3ccccc23)s1)c1cc2cc(Br)ccc2oc1=O", "values": [{"measurement": "IC50", "setting": "Vero", "result": 43.1, "unit": "µM"}, {"measurement": "IC50", "setting": "MCF7 [1]", "result": 36.1, "unit": "µM"}]}, {"smiles": "C/C(=N/c1nnc(CCCc2c[nH]c3ccccc23)s1)c1cc2cc(Br)ccc2oc1=O", "values": [{"measurement": "Activity", "setting": "MCF7 [2]", "result": "Active"}, {"measurement": "Activity", "setting": "MCF7 [3]", "result": "Active"}, {"measurement": "inhibition", "setting": "MCF7 [4]", "result": "Active"}, {"measurement": "Activity", "setting": "MCF7 [5]", "result": "Active"}, {"measurement": "IC50", "setting": "Vero", "result": 116, "unit": "µM"}, {"measurement": "Activity", "setting": "MCF7 [6]", "result": "Active"}, {"measurement": "Activity", "setting": "MCF7 [7]", "result": "Active"}, {"measurement": "Activity", "setting": "MCF7 [8]", "result": "Active"}, {"measurement": "Activity", "setting": "MCF7 [9]", "result": "Active"}, {"measurement": "Activity", "setting": "MCF7 [10]", "result": "Active"}, {"measurement": "Activity", "setting": "MCF7 [11]", "result": "Active"}, {"measurement": "Activity", "setting": "MCF7 [12]", "result": "Active"}, {"measurement": "Activity", "setting": "MCF7 [13]", "result": "Active"}, {"measurement": "Activity", "setting": "MCF7 [14]", "result": "Active"}, {"measurement": "Activity", "setting": "MCF7 [15]", "result": "Active"}, {"measurement": "Activity", "setting": "MCF7 [16]", "result": "inactive"}, {"measurement": "IC50", "setting": "MCF7 [1]", "result": 8.01, "unit": "µM"}, {"measurement": "Activity", "setting": "MCF7 [17]", "result": "Active"}, {"measurement": "Activity", "setting": "MCF7 [18]", "result": "Active"}, {"measurement": "Activity", "setting": "MCF7 [19]", "result": "Active"}, {"measurement": "Activity", "setting": "MCF7 [20]", "result": "Active"}]}, {"smiles": "C/C(=N/c1nnc(Cc2c[nH]c3ccccc23)s1)c1cc2cc(Br)ccc2oc1=O", "values": [{"measurement": "IC50", "setting": "Vero", "result": 113, "unit": "µM"}, {"measurement": "IC50", "setting": "MCF7 [1]", "result": 82.1, "unit": "µM"}]}]}
